{"source": "paper PMC9014391", "about": "(Heliyon, 2022)", "key": {"SW-620^G12V": {"test_system": "SW-620^G12V", "assay": "SRB assay", "assay_type": "cell-based", "details": "Homo sapiens, 48 h", "in_short": "(§1)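 Sulforhodamine B assay. Cells were plated at 5000–10,000/well according to doubling time, then after 24 h exposed to a 7-point, 2-fold dilution series for 48 h at 37 °C, with paclitaxel as positive control. Cells were TCA-fixed 1 h at 4 °C and stained with 0.4% SRB, with unbound dye removed by 1% acetic acid. Bound dye was dissolved in 10 mM Tris pH 10.4 and read at 540 nm. IC50 was obtained by curve fitting; quadruplicates.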"}, "[1]": {"test_system": "HCT-116^G13D-CSCs derived colonospheres", "assay": "3D colonospheres chemotherapy treatment", "assay_type": "cell-based, Human", "details": "5-FU 14.7 μM, even with prolonged exposure", "in_short": "(§2)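 Colonospheres grown from single-cell suspensions at low density in serum-free DMEM/F12 with FGF (10 ng/mL), EGF (20 ng/mL) and B27. Medium was refreshed every 3–4 days, and spheres were passaged by syringe dissociation. After ten days of growth, parental- or CSC-derived colonospheres were exposed to 5-FU (14.7/78 μM) and/or test compound (1.7/2.2 μM). Response was judged by metabolically active cells and sphere dissociation, with phase-contrast imaging.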"}, "ABCC1": {"test_system": "ABCC1", "assay": "qRT-PCR after chemotherapy treatment", "assay_type": "cell-based, Human", "details": "HCT-116^G13D- and SW-620^G12V–CSCs, 48 h; printed '∼4 and 2-fold' for 'ABCB1 and ABCC1'"}, "[2]": {"test_system": "SW-620^G12V-CSC derived colonospheres", "assay": "3D colonospheres chemotherapy treatment", "assay_type": "cell-based, Human", "details": "5-FU 78 μM, even with prolonged exposure", "in_short": "as §2"}, "[3]": {"assay_type": "in vivo, Balb/c mice", "in_short": "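Male or unspecified Balb/c mice (20–22 g), fasted overnight, four groups of five. Single oral doses were given in 0.5% DMSO/10% Solutol/water at 10 mL/kg: test compound 20 mg/kg and 5-FU 40 mg/kg, alone or combined. Retro-orbital blood was taken at 0–10 h into EDTA by sparse sampling, two samples per group. Plasma (50 μL) was protein-precipitated with methanol, centrifuged, and the organic layer analysed.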"}, "[4]": {"test_system": "ALDH1A1, ALDH1A3 and ALDH3A1", "assay": "qRT-PCR after chemotherapy treatment", "assay_type": "cell-based, Human", "details": "HCT-116^G13D and SW-620^G12V, 48 h", "in_short": "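Parental monolayers and 10-day colonospheres were treated 48 h with 5-FU (14.7/78 μM), test compound (1.7/2.2 μM) or both, with 0.2% DMSO (final) as control. RNA was extracted with Tri-reagent and DNase-treated, then reverse-transcribed. SYBR green qPCR ran 95 °C 2 min, then 40 cycles of 95 °C 5 s/60 °C 5 s, with a final 72 °C 5 min. Expression was normalised to GAPDH.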"}, "advanced CRC": {"test_system": "advanced CRC", "details": "background statement, ref not given; cited from earlier work"}, "[5]": {"test_system": "HCT-116^G13D parental derived colonospheres", "assay": "3D colonospheres chemotherapy treatment", "assay_type": "cell-based, Human", "details": "5-FU 14.7 μM, PMBA 1.7 μM, after ten days of growth", "in_short": "as §2"}, "HCT-116^G13D": {"test_system": "HCT-116^G13D", "assay": "SRB assay", "assay_type": "cell-based", "details": "Homo sapiens, 48 h", "in_short": "as §1"}, "ABCB1": {"test_system": "ABCB1", "assay": "qRT-PCR after chemotherapy treatment", "assay_type": "cell-based, Human", "details": "HCT-116^G13D- and SW-620^G12V–CSCs, 48 h; printed '∼4 and 2-fold' for 'ABCB1 and ABCC1'"}, "[6]": {"details": "Balb/c, mouse, plasma, po, 40 mg"}}, "data": [{"smiles": "O=c1[nH]cc(F)c(=O)[nH]1", "note": "[5-FU, 5-Fluorouracil]", "values": [{"measurement": "IC50", "setting": "SW-620^G12V", "value": 78.3, "unit": "µM"}, {"measurement": "response of colonospheres to treatment", "setting": "[1]", "value": "resistant"}, {"measurement": "ABCC1 expression, fold down regulated", "setting": "ABCC1", "value": "did not alter the expression"}, {"measurement": "response of colonospheres to treatment", "setting": "[2]", "value": "resistant"}, {"measurement": "Vd", "setting": "[3]; 5-FU alone, oral 40 mg", "value": 56.32, "unit": "L/kg"}, {"measurement": "AUC(0-inf)", "setting": "[3]; [6]", "value": 1140, "unit": "ng·h/mL"}, {"measurement": "AUC(0-t)", "setting": "[3]; [6]", "value": 1110, "unit": "ng·h/mL"}, {"measurement": "Cmax", "setting": "[3]; [6]", "value": 2450, "unit": "ng/mL"}, {"measurement": "half-life", "setting": "[3]; [6]", "value": 1.1, "unit": "h"}, {"measurement": "ALDH1A1, ALDH1A3 and ALDH3A1 expression", "setting": "[4]", "value": "did not alter the expression"}, {"measurement": "curative accountability", "setting": "advanced CRC", "value": "10–15%"}, {"measurement": "response of colonospheres to treatment", "setting": "[5]", "value": "sensitive"}, {"measurement": "IC50", "setting": "HCT-116^G13D", "value": 14.8, "unit": "µM"}, {"measurement": "ABCB1 expression, fold down regulated", "setting": "ABCB1", "value": "did not alter the expression"}]}]}
